Here are results for 20 compounds from ChEMBL document CHEMBL1144275, “Studies on the structure-activity relationship of 2',6'-dimethyl-l-tyrosine (Dmt) derivatives: bioactivity profile of H-Dmt-NH-CH(3)” (Bioorg Med Chem Lett, 2005).

For orientation: Ki means the dissociation constant of the complex between target and ligand, obtained from inhibition or displacement. A higher Ki goes with lower affinity.

Non-standard residues stand in square brackets, D forms with d. Residues, ends and D or L forms follow the SMILES beside them. Dmt = Cc1cc(O)cc(C)c1C[C@H](N)C(=O)O; Tic = O=C(O)[C@@H]1Cc2ccccc2CN1

The species entered for assay [1] is Rattus norvegicus. Kind of assay: Ratio of binding affinities for opioid receptors delta 1 and mu 1. The procedure, abridged: (§1)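 Ki values given as the mean ± SE of four to seven experiments; selectivity expressed as Kiδ/Kiμ.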
Assay [2] can be described thus: Binding affinity for rat brain opioid receptor delta 1. The procedure, abridged:
as §1

Assay [3] is described as follows: Binding affinity for rat brain opioid receptor mu 1. In a few lines: as §1
For assay [4], the species on record is Mus musculus. Kind of assay: Percent antagonism was evaluated relative to morphine in mice using naloxone. Format: functional.
For assay [5], the species on record is Mus musculus. Kind of assay: Minimum effective dose showing antinociception activity in mice. Format: functional. In a few lines:
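Minimum effective dose (nmol) for antinociception in mice after intracerebroventricular administration, measured by tail-flick and hot-plate tests.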

Assay [6] concerns Mus musculus. Kind of assay: Analgesia was determined by tail-flick (TF) test relative to morphine in mice after antinociception of intracerebroventricularly (icv) administration;Range 1.3-1.7. Format: functional.
Assay [7] has as its system Mus musculus. As to the kind of experiment: Analgesia was determined by hotplate (HP) test relative to morphine in mice after antinociception of intracerebroventricularly (icv) administration;Range-0.64?0.85. Format: functional.
The test system of assay [8] is Mus musculus. Kind of assay: Analgesia was determined by hotplate (HP) test relative to morphine in mice after antinociception of intracerebroventricularly (icv) administration. Format: functional.
Assay [9] deals with Mus musculus. Kind of assay: Analgesia was determined by tail-flick (TF) test relative to morphine in mice after antinociception of intracerebroventricularly (icv) administration;Range 0.48-0.55. Format: functional.

Turning to `Cc1cc(O)cc(C)c1C[C@H](N)C(=O)NC1CCCCC1`, the Ratio in [1] amounted to 1.71. The Ki in [2] came to 197 nM; in [3] it was 115 nM.
For the compound `Cc1cc(O)cc(C)c1C[C@H](N)C(=O)NCN`, the Ratio in assay [1] was 13.4. Besides, the Ki in [2] came to 2410 nM; in assay [3] it was 180 nM.
`CNC(=O)[C@@H](N)Cc1c(C)cc(O)cc1C` displayed an Antagonism in assay [4] of 73%. Besides, in assay [1], the Ratio came to 61.7. Further, the results for the Ki in assay [2] and in assay [3] were 460 nM and 7.45 nM, respectively. In assay [5], this compound displayed an MED of 30 nM. The results for the Activity in assay [6] and in [7] were 1.7% and 0.85%, respectively.
As for `Cc1cc(O)cc(C)c1C[C@H](N)C(=O)NC(C)(C)C`, in assay [1], the Ratio was determined as 14.8. Also, the values for the Ki in assay [2] and in [3] were 531 nM and 36 nM, respectively.
For the compound `Cc1cc(O)cc(C)c1C[C@H](N)C(=O)NCC(=O)O`, the Ratio in assay [1] was 0.43. Also, the Ki turned out to be 1150 nM in assay [2] and 2700 nM in assay [3].
`Cc1cc(O)cc(C)c1C[C@H](N)C(=O)NC1C2CC3CC(C2)CC1C3` (some centres undefined): the Ratio in assay [1] was determined as 0.23. Moreover, the Ki in assay [2] was found to be 175 nM; in assay [3], 746 nM.
`Cc1cc(O)cc(C)c1C[C@H](N)C(=O)NC12CC3CC(CC(C3)C1)C2`: in assay [1], the Ratio came out at 0.27. The results for the Ki in assay [2] and in [3] were 208 nM and 767 nM, respectively.
For the compound `Cc1cc(O)cc(C)c1C[C@H](N)C(=O)NCCO`, the Ratio in assay [1] was determined as 28.1. For the same compound, the Ki in [2] was 455 nM; in assay [3], 16.2 nM.
For the compound `Cc1cc(O)cc(C)c1C[C@H](N)C(=O)N1Cc2ccccc2C[C@H]1C(=O)O` (H-[Dmt]-[Tic]-OH), in assay [1], the Ratio turned out to be 6.6e-07. The compound also registered a Ki in assay [3] of 3220 nM.
As for `Cc1cc(O)cc(C)c1C[C@H](N)C(=O)Nc1cccc2ccccc12`, the Ratio in [1] was found to be 0.054. Besides, the figures for the Ki in [2] and in [3] were 52.8 nM and 966 nM, respectively.
On the same counts, the results for `Cc1cc(O)cc(C)c1C[C@H](N)C(=O)NCCN` are 338, 3650 nM and 10.8 nM.
Consider `CCNC(=O)[C@@H](N)Cc1c(C)cc(O)cc1C`, for which the Ratio in assay [1] turned out to be 41.6. Also, the inhibition constant (Ki) in [2] was determined as 649 nM; in assay [3], 15.6 nM.
With `Cc1cc(O)cc(C)c1C[C@H](N)C(=O)NO`, the Ratio in [1] came to 5.58. In assay [2], this compound had an inhibitory constant (Ki) of 9490 nM.
For the compound `Cc1cc(O)cc(C)c1C[C@H](N)C(=O)Nc1ccccc1`, in assay [1], the Ratio is 0.069. The values for the Ki in assay [2] and in assay [3] were 120 nM and 1730 nM, respectively.
On to `CONC(=O)[C@@H](N)Cc1c(C)cc(O)cc1C`, for which the Ratio in assay [1] is 26.3. Moreover, the Ki is 4580 nM in [2] and 174 nM in assay [3].
For the compound `Cc1cc(O)cc(C)c1C[C@H](N)C(=O)NC(C)C`, in [1], the Ratio worked out at 22. In addition, the Ki was 492 nM in [2] and 22.4 nM in assay [3].
For the compound `Cc1cc(O)cc(C)c1C[C@H](N)C(N)=O`, in [4], the Antagonism is recorded as 100%. The Ratio in assay [1] was 13. This compound gave a Ki in [2] of 1470 nM. Besides, in assay [5], the MED was 200 nM. For the same compound, the Activity in [8] worked out at 0.26%; in assay [9], 0.55%.
For `CCCNC(=O)[C@@H](N)Cc1c(C)cc(O)cc1C`, the Ratio in assay [1] is 9.82. Besides, the inhibition constant (Ki) was determined as 166 nM in assay [2] and 16.9 nM in assay [3].
Consider `Cc1cc(O)cc(C)c1C[C@H](N)C(=O)O`, for which the Ratio in [1] was determined as 1.55. Moreover, in [2], affinity was put at a Ki of 46500 nM.
Consider `Cc1cc(O)cc(C)c1C[C@H](N)C(=O)NCCC(=O)O`, for which, in [1], the Ratio came to 1. Further, the Ki is 328 nM in assay [2] and 329 nM in assay [3].
